{
  "source": "ChEMBL document CHEMBL1131453",
  "about": "“Design of N-acylprolyltyrosine \"tripeptoid\" analogues of neurotensin as potential atypical antipsychotic agents” (J Med Chem, 1998)",
  "key": {"Mus musculus": {"system": "Mus musculus", "test": "Compound was tested in vivo for its ability to antagonize apomorphine-induced climbing response in mice upon intraperitoneal administration", "format": "functional", "conditions": "ip", "outline": "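C57BL/6 male mice, 22–25 g, adapted 1 h in wire mesh cages. Compound in saline with 3% Tween 80 given ip 15 min before apomorphine 5.0 mg/kg sc (in saline with 0.1% ascorbic acid). Climbing scored 0–4 every 2 min, 30 readings, from 15 min after apomorphine. Totals are expressed as % of vehicle control. ED50 with 95% confidence limits by log-dose linear regression, 8–16 mice per dose.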"}, "Rattus norvegicus [1]": {"system": "Rattus norvegicus", "test": "Compound was tested in vivo for its ability to antagonize extrapolatory behavior impairment induced by DOPA in rats upon intraperitoneal administration", "format": "functional", "conditions": "ip", "outline": "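Outbred albino male rats, 180–200 g, placed in a water-plunged cylinder (22 °C) and must dive under its edge within 2 min; non-escapers discarded. A day later, Madopar (100 mg/kg L-DOPA + 25 mg/kg benserazide in 3% Tween 80) is given ip 60 min before testing. Compound in saline + 3% Tween 80 is given ip 10 min before Madopar. Successful escapes are recorded. ED50 with 95% confidence limits by linear regression, eight rats per dose.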"}, "Rattus norvegicus [2]": {"system": "Rattus norvegicus", "test": "Compound was tested in vivo for its ability to induce catalepsy in rats upon intraperitoneal administration", "format": "functional", "conditions": "ip", "outline": "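Adult outbred male rats, 200–250 g, dosed ip with compound in saline containing 3% Tween 80. Forepaws placed on a bar 7 cm high (Morpurgo apparatus) at 0.5, 1.0, 1.5 and 2 h. Bar time scored 0–3, tested twice per session at 2-min intervals. Scores are given as percent of the maximal cumulative score (15).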"}, "[3]": {"test": "Acute toxicity on male outbred albino mice upon intraperitoneal administration", "conditions": "mouse, in vivo, ip", "outline": "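Male outbred albino mice (Moscow region), 20–25 g, housed five per cage with free food and water at 21–22 °C, 40–50% humidity, 12/12 h light/dark. Single ip injection at doses up to 500–1000 mg/kg. Surviving animals were counted 2, 24 and 48 h after injection.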"}},
  "note": "Peptide text beside a SMILES is read from it. * marks the point of attachment. Nonanoyl = CCCCCCCCC(=O)*; Hexanoyl = CCCCCC(=O)*; Pentanoyl = CCCCC(=O)*",
  "data": [
    {"smiles": "CC(C)(C)OC(=O)N1CCC[C@H]1C(=O)N[C@@H](Cc1ccc(O)cc1)C(N)=O", "values": [
      {"measurement": "ED50", "setting": "Mus musculus", "value": 2.5, "unit": "mg/kg"}
    ]},
    {"smiles": "NC(=O)[C@H](Cc1ccc(O)cc1)NC(=O)[C@H]1CCCN1", "values": [
      {"measurement": "ED50", "setting": "Mus musculus", "value": 3.6, "unit": "mg/kg"}
    ]},
    {"smiles": "NC(=O)[C@@H](Cc1ccc(O)cc1)NC(=O)[C@@H]1CCCN1", "values": [
      {"measurement": "ED50", "setting": "Mus musculus", "value": "> 16", "unit": "mg/kg"}
    ]},
    {"smiles": "CC(C)(C)OC(=O)N1CCC[C@@H]1C(=O)N[C@@H](Cc1ccc(O)cc1)C(N)=O", "values": [
      {"measurement": "ED50", "setting": "Mus musculus", "value": 0.4, "unit": "mg/kg"}
    ]},
    {"smiles": "NC(=O)[C@H](Cc1ccc(O)cc1)NC(=O)[C@@H]1CCCN1C(=O)Cc1ccccc1", "values": [
      {"measurement": "ED50", "setting": "Mus musculus", "value": 2.2, "unit": "mg/kg"},
      {"measurement": "ED50", "setting": "Rattus norvegicus [1]", "value": 1.5, "unit": "mg/kg"},
      {"measurement": "ED50", "setting": "Rattus norvegicus [2]", "value": "> 1000", "unit": "mg/kg"},
      {"measurement": "LD50", "setting": "[3]", "value": "> 1000", "unit": "mg/kg"}
    ]},
    {"smiles": "NC(=O)[C@H](Cc1ccc(O)cc1)NC(=O)[C@H]1CCCN1C(=O)Cc1ccccc1", "values": [
      {"measurement": "ED50", "setting": "Mus musculus", "value": 4.9, "unit": "mg/kg"}
    ]},
    {"smiles": "NC(=O)[C@@H](Cc1ccc(O)cc1)NC(=O)[C@@H]1CCCN1C(=O)Cc1ccccc1", "values": [
      {"measurement": "ED50", "setting": "Mus musculus", "value": "> 8", "unit": "mg/kg"}
    ]},
    {"smiles": "NC(=O)[C@H](Cc1ccc(O)cc1)NC(=O)[C@@H]1CCCN1", "values": [
      {"measurement": "ED50", "setting": "Mus musculus", "value": 3.4, "unit": "mg/kg"},
      {"measurement": "ED50", "setting": "Rattus norvegicus [1]", "value": 1.6, "unit": "mg/kg"},
      {"measurement": "ED50", "setting": "Rattus norvegicus [2]", "value": "> 500", "unit": "mg/kg"},
      {"measurement": "LD50", "setting": "[3]", "value": "> 500", "unit": "mg/kg"}
    ]},
    {"smiles": "CCCCCC(=O)N1CCC[C@H]1C(=O)N[C@@H](Cc1ccc(O)cc1)C(N)=O", "note": "(Hexanoyl-Pro-Tyr-NH2)", "values": [
      {"measurement": "ED50", "setting": "Mus musculus", "value": 0.5, "unit": "mg/kg"},
      {"measurement": "ED50", "setting": "Rattus norvegicus [1]", "value": 0.4, "unit": "mg/kg"},
      {"measurement": "ED50", "setting": "Rattus norvegicus [2]", "value": "> 500", "unit": "mg/kg"},
      {"measurement": "LD50", "setting": "[3]", "value": "> 500", "unit": "mg/kg"}
    ]},
    {"smiles": "CCCCCCCCC(=O)N1CCC[C@H]1C(=O)N[C@@H](Cc1ccc(O)cc1)C(N)=O", "note": "(Nonanoyl-Pro-Tyr-NH2)", "values": [
      {"measurement": "ED50", "setting": "Mus musculus", "value": 0.5, "unit": "mg/kg"}
    ]},
    {"smiles": "CCCCC(=O)N1CCC[C@H]1C(=O)N[C@@H](Cc1ccc(O)cc1)C(N)=O", "note": "(Pentanoyl-Pro-Tyr-NH2)", "values": [
      {"measurement": "ED50", "setting": "Mus musculus", "value": 3.2, "unit": "mg/kg"}
    ]},
    {"smiles": "CN1CCN(C2=Nc3cc(Cl)ccc3Nc3ccccc32)CC1", "note": "[CLOZAPINE]", "values": [
      {"measurement": "ED50", "setting": "Rattus norvegicus [1]", "value": 20, "unit": "mg/kg"},
      {"measurement": "ED50", "setting": "Rattus norvegicus [2]", "value": "> 32", "unit": "mg/kg"}
    ]},
    {"smiles": "O=C(CCCN1CCC(O)(c2ccc(Cl)cc2)CC1)c1ccc(F)cc1", "note": "[HALOPERIDOL]", "values": [
      {"measurement": "ED50", "setting": "Mus musculus", "value": 0.1, "unit": "mg/kg"},
      {"measurement": "ED50", "setting": "Rattus norvegicus [1]", "value": 0.14, "unit": "mg/kg"},
      {"measurement": "ED50", "setting": "Rattus norvegicus [2]", "value": 0.5, "unit": "mg/kg"},
      {"measurement": "LD50", "setting": "[3]", "value": 35, "unit": "mg/kg"}
    ]},
    {"smiles": "CCN1CCC[C@H]1CNC(=O)c1cc(S(N)(=O)=O)ccc1OC", "note": "[LEVOSULPIRIDE]", "values": [
      {"measurement": "ED50", "setting": "Mus musculus", "value": 17.5, "unit": "mg/kg"},
      {"measurement": "ED50", "setting": "Rattus norvegicus [1]", "value": 16.5, "unit": "mg/kg"},
      {"measurement": "ED50", "setting": "Rattus norvegicus [2]", "value": "> 120", "unit": "mg/kg"},
      {"measurement": "LD50", "setting": "[3]", "value": 250, "unit": "mg/kg"}
    ]},
    {"smiles": "CCN1CCC[C@H]1CNC(=O)c1c(OC)ccc(Br)c1OC", "note": "[REMOXIPRIDE]", "values": [
      {"measurement": "ED50", "setting": "Mus musculus", "value": 1.2, "unit": "mg/kg"},
      {"measurement": "ED50", "setting": "Rattus norvegicus [1]", "value": 0.31, "unit": "mg/kg"},
      {"measurement": "ED50", "setting": "Rattus norvegicus [2]", "value": 8.7, "unit": "mg/kg"},
      {"measurement": "LD50", "setting": "[3]", "value": 302, "unit": "mg/kg"}
    ]}
  ]
}
